For experiment [1], the target named is Death-associated protein kinase 1 (Homo sapiens) (UniProt P53355). Put plainly: Inhibition of recombinant human DAPK1 (1 to 296 residues) at 1 uM using KKLNRTLSFAEPG as substrate measured after 40 mins in presence of [gamma33P]ATP by scintillation counting method relative to control.
The target in experiment [2] is Serine/threonine-protein kinase PAK 3 (Homo sapiens) (UniProt O75914). Description: Inhibition of recombinant full-length human PAK3 at 1 uM using RRRLSFAEPG as substrate measured after 40 mins in presence of [gamma33P]ATP by scintillation counting method relative to control.
In experiment [3] the test system is NCI-H1299. Description: Induction of cell cycle arrest in human H1299 cells assessed as accumulation at G2/M phase after 24 hrs by propidium iodide/RNase staining based flow cytometric analysis. It counts as functional. An outline of the steps: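 A549 and H1299 plated at 5×10^5 cells/mL in 6-well plates, treated after adherence for 24 h. Washed with PBS, fixed overnight in ice-cold 75% ethanol, stained with propidium iodide plus RNase A for 30 min at 37 °C, analysed by flow cytometry for phase distribution. Means ± SD, three independent experiments.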
On the technique in general: In flow cytometry, cells or beads pass a laser one at a time.

The target in experiment [4] is Macrophage-stimulating protein receptor (Homo sapiens) (UniProt Q04912). Put plainly: Inhibition of human Ron (983 to end residues) at 1 uM using GGMEDIYFEFMGGKKK as substrate measured after 40 mins in presence of [gamma33P]ATP by scintillation counting method relative to control. Summed up: (§1)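 Percent inhibition of kinase activity at a single compound concentration, measured by the outsourced Eurofins KinaseProfiler panel. Values are the mean of two independent experiments.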
Sequence of Macrophage-stimulating protein receptor (Homo sapiens) (Q04912 25-304 limits assumed): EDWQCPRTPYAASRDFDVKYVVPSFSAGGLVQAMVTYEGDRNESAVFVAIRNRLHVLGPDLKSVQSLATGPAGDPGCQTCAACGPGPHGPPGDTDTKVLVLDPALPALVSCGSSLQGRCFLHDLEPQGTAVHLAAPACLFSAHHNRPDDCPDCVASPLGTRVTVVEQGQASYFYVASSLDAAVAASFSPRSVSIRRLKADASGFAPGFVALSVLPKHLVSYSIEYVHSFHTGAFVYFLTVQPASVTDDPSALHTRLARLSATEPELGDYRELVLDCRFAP
Sequence of Macrophage-stimulating protein receptor (Homo sapiens) (Q04912 310-1400 limits assumed): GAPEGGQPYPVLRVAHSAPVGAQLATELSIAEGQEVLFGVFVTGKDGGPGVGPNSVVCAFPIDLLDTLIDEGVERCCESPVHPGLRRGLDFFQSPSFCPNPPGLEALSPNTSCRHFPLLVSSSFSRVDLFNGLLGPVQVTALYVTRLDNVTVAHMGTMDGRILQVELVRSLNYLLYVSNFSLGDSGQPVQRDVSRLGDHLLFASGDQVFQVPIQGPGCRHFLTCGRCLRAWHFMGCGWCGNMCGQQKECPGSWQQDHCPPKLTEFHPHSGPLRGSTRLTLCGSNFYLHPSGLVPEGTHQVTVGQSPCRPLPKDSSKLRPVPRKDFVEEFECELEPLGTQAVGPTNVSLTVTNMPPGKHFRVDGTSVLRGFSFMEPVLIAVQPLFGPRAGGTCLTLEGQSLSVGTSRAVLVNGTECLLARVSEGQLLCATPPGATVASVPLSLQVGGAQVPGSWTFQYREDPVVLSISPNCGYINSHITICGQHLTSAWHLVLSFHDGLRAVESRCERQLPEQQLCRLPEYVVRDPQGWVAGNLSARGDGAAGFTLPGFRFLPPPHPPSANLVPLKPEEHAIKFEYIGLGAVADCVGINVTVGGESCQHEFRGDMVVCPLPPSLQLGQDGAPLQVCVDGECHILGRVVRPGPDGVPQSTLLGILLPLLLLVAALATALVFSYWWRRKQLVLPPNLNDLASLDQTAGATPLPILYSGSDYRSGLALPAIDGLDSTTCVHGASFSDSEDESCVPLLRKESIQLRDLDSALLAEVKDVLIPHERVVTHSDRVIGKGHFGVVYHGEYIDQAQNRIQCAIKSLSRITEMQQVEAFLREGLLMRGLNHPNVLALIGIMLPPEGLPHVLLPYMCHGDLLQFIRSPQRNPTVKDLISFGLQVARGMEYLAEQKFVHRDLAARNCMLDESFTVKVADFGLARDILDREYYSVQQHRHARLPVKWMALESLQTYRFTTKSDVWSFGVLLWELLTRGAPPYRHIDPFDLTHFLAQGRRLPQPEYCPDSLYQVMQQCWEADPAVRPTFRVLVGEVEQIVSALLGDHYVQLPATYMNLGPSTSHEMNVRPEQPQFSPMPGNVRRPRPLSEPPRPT

In experiment [5] the target is Serine-protein kinase ATM (Homo sapiens) (UniProt Q13315). Put plainly: Inhibition of recombinant full-length human ATM at 1 uM using GST-cMyc-p53 as substrate measured after 40 mins by ELISA relative to control. (ELISA stands for enzyme-linked immunosorbent assay.)
The subject of experiment [6] is SiHa. Description: Antiproliferative activity against human SiHa cells assessed as inhibition of cell viability at 500 nM after 72 hrs by CCK-8 assay relative to control. In kind it is functional. Summed up:
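Single-concentration viability screen using CCK-8. Cells were seeded at 3000/well and treated for 72 h. A450 read after 1-4 h with reagent. Percent inhibition calculated against untreated control and blank wells as (Ac−As)/(Ac−Ab)×100%.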
(Tetrazolium assays rely on reduction of a dye to a coloured formazan, in cell work by metabolically active cells.)

The target in experiment [7] is Calcium/calmodulin-dependent protein kinase type II subunit delta (Homo sapiens) (UniProt Q13557). Description: Inhibition of recombinant full-length human CaMK2delta at 1 uM using calmodulin as substrate measured after 40 mins in presence of [gamma33P]ATP by scintillation counting method relative to control.
Sequence of Calcium/calmodulin-dependent protein kinase type II subunit delta (Homo sapiens) (Q13557 whole entry): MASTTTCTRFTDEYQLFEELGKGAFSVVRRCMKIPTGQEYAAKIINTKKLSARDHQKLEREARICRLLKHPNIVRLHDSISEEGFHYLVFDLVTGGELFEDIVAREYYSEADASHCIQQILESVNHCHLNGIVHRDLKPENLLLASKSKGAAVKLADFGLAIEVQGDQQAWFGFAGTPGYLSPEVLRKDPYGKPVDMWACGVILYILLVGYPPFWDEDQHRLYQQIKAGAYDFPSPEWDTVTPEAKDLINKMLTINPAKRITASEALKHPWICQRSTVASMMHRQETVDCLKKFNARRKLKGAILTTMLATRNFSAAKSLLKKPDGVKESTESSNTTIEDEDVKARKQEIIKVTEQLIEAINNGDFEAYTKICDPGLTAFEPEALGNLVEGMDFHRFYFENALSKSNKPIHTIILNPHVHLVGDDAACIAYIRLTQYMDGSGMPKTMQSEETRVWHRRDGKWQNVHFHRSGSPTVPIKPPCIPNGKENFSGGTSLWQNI
Experiment [8] deals with Serine/threonine-protein kinase Sgk3 (Homo sapiens) (UniProt Q96BR1). Put plainly: Inhibition of human SGK3 (119 to end residues) at 1 uM using GRPRTSSFAEGKK as substrate measured after 40 mins in presence of [gamma33P]ATP by scintillation counting method relative to control. Summed up:
as §1

Experiment [9] deals with A549. Put plainly: Inhibition of tumorsphere formation in human A549 cells assessed as decrease in number of spheres at 0.25 to 1 uM after 2 weeks by microscopic analysis. In kind it is functional, cell-based.
Experiment [10] deals with MAP kinase-interacting serine/threonine-protein kinase 2 (Homo sapiens) (UniProt Q9HBH9). Put plainly: Inhibition of recombinant full-length human Mnk2 at 1 uM using myelin basic protein as substrate measured after 40 mins in presence of [gamma33P]ATP by scintillation counting method relative to control.
Sequence of MAP kinase-interacting serine/threonine-protein kinase 2 (Homo sapiens) (Q9HBH9 whole entry, looked up): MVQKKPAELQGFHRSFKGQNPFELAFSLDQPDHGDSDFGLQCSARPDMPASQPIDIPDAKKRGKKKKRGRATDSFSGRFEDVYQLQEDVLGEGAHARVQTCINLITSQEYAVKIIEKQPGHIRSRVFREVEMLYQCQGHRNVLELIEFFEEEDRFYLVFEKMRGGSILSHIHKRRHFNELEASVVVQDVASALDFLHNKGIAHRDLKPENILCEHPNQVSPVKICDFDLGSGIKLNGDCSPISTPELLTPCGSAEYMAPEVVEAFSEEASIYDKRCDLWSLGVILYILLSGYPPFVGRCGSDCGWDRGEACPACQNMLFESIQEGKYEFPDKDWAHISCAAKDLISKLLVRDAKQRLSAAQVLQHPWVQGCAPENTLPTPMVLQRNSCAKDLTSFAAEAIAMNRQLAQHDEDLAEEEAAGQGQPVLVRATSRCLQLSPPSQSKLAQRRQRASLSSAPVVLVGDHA
Experiment [11] deals with Tyrosine-protein kinase Blk (Homo sapiens), P51451 [UNDEFINED MUTATION]. Put plainly: Inhibition of full-length recombinant human BLK M287V mutant at 1 uM using poly(Glu, Tyr) 4:1 as substrate measured after 40 mins in presence of [gamma33P]ATP by scintillation counting method relative to control. An outline of the steps: as §1
Sequence of Tyrosine-protein kinase Blk (Homo sapiens), P51451 [UNDEFINED MUTATION] (P51451 whole entry, looked up, stated change not applied): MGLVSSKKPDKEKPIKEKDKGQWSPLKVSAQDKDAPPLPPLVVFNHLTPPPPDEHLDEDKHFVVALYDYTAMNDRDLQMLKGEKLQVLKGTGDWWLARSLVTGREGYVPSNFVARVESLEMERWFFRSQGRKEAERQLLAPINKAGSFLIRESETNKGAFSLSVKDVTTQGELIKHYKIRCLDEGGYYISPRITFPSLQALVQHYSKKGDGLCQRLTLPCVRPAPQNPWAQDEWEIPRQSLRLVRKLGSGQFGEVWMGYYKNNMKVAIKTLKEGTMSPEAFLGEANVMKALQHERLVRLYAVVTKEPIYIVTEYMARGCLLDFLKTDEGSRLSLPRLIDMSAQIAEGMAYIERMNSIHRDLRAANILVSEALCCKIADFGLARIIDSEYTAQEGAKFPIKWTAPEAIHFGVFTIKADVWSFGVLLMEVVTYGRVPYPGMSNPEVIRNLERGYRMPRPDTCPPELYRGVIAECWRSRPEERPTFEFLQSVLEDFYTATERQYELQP
Experiment [12] deals with Protein kinase C gamma type (Homo sapiens) (UniProt P05129). Put plainly: Inhibition of recombinant full-length human PKCgamma at 1 uM using histone H1 as substrate measured after 40 mins in presence of [gamma33P]ATP by scintillation counting method relative to control.
The target of experiment [13] is Leucine-rich repeat serine/threonine-protein kinase 2 (Homo sapiens) (UniProt Q5S007). Put plainly: Inhibition of recombinant human LRRK2 (970 to end residues) at 1 uM using RLGRDKYKTLRQIRQ as substrate measured after 40 mins in presence of [gamma33P]ATP by scintillation counting method relative to control.
Experiment [14] deals with NCI-H1975. Put plainly: Antiproliferative activity against human NCI-H1975 cells assessed as inhibition of cell viability after 72 hrs by CCK-8 assay. It counts as functional, cell-based. To be noted: NCI-H1975, 72 h. An outline of the steps: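 Cells kept at 37 °C, 5% CO2 in DMEM or RPMI-1640 with 10% FBS and 1% penicillin/streptomycin, then seeded at 3000 cells/well (adherent) or 10,000 cells/well (suspension). Exposed to a range of concentrations for 72 h. CCK-8 added for 1-4 h before reading A450. […] Three independent experiments.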

The target of experiment [15] is Dual specificity tyrosine-phosphorylation-regulated kinase 2 (Homo sapiens) (UniProt Q92630). Description: Inhibition of recombinant full-length human DYRK2 at 1 uM using casein as substrate measured after 40 mins in presence of [gamma33P]ATP by scintillation counting method relative to control.
The target of experiment [16] is Proto-oncogene tyrosine-protein kinase Src (Homo sapiens) (UniProt P12931). Put plainly: Inhibition of recombinant full-length human cSRC at 1 uM using KVEKIGEGTYGVVYK as substrate measured after 40 mins in presence of [gamma33P]ATP by scintillation counting method relative to control.
For experiment [17], the system named is Calcium/calmodulin-dependent protein kinase kinase 2 (Homo sapiens), Q96RR4 [T85S]. Put plainly: Inhibition of recombinant full-length human CaMKK2 T85S mutant at 1 uM using calmodulin as substrate measured after 40 mins in presence of [gamma33P]ATP by scintillation counting method relative to control.
Sequence of Calcium/calmodulin-dependent protein kinase kinase 2 (Homo sapiens), Q96RR4 [T85S] (Q96RR4 whole entry T85S): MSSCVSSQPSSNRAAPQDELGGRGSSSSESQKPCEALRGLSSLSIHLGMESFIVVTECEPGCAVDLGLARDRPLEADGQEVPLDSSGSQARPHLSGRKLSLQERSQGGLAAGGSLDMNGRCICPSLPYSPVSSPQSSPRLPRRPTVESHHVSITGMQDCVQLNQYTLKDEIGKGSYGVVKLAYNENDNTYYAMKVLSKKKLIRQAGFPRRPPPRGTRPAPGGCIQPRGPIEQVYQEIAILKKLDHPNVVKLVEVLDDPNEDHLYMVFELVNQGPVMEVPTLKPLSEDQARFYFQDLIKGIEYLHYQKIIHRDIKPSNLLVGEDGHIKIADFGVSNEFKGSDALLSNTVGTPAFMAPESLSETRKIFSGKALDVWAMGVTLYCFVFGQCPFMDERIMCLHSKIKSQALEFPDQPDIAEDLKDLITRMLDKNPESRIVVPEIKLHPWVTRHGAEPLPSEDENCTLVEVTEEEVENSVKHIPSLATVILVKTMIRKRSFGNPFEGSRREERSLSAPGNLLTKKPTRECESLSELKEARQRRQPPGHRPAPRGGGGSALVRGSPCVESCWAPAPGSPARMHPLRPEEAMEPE
Experiment [18] deals with FKBP12A/mTOR (Homo sapiens) (UniProt P62942+P42345). Put plainly: Inhibition of recombinant full-length human mTOR/FKBP12 at 1 uM measured after 40 mins in presence of [gamma33P]ATP by scintillation counting method relative to control. In kind it is protein-complex assay.
Sequence of FKBP12A/mTOR (Homo sapiens) (P62942 2-108 limits assumed, other chains not shown): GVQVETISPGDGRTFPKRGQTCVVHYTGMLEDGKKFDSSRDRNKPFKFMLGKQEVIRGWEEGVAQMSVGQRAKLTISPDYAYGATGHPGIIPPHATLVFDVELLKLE
Experiment [19] concerns NCI-H1299. Description: Inhibition of tumorsphere formation in human H1299 cells assessed as decrease in number of spheres at 0.25 to 1 uM after 2 weeks by microscopic analysis. In kind it is functional, cell-based.
In experiment [20] the target is Serine/threonine-protein kinase tousled-like 2 (Homo sapiens) (UniProt Q86UE8). Description: Inhibition of human TLK2 (387 to end residues) at 1 uM using casein as substrate measured after 40 mins in presence of [gamma33P]ATP by scintillation counting method relative to control. Summed up:
as §1

Experiment [21] concerns the target Serine/threonine-protein kinase VRK2 (Homo sapiens) (UniProt Q86Y07). Description: Inhibition of recombinant human VRK2 (1 to 336 residues) at 1 uM using casein as substrate measured after 40 mins in presence of [gamma33P]ATP by scintillation counting method relative to control.

inhibition, Activity and IC50 data for one molecule are collected here from ChEMBL document CHEMBL4376814, “Novel cyclin-dependent kinase 9 (CDK9) inhibitor with suppression of cancer stemness activity against non-small-cell lung cancer” (Eur J Med Chem, 2019).

Active and inactive are the calls of the source. The calls are words filed in the database; no cut-off is given here.

The term inhibition denotes the drop in the measured response relative to a control, in per cent. What is called IC50 is the concentration at which inhibition is half-maximal.

Sequence of Death-associated protein kinase 1 (Homo sapiens) (P53355 whole entry, looked up, the tested form may be a part): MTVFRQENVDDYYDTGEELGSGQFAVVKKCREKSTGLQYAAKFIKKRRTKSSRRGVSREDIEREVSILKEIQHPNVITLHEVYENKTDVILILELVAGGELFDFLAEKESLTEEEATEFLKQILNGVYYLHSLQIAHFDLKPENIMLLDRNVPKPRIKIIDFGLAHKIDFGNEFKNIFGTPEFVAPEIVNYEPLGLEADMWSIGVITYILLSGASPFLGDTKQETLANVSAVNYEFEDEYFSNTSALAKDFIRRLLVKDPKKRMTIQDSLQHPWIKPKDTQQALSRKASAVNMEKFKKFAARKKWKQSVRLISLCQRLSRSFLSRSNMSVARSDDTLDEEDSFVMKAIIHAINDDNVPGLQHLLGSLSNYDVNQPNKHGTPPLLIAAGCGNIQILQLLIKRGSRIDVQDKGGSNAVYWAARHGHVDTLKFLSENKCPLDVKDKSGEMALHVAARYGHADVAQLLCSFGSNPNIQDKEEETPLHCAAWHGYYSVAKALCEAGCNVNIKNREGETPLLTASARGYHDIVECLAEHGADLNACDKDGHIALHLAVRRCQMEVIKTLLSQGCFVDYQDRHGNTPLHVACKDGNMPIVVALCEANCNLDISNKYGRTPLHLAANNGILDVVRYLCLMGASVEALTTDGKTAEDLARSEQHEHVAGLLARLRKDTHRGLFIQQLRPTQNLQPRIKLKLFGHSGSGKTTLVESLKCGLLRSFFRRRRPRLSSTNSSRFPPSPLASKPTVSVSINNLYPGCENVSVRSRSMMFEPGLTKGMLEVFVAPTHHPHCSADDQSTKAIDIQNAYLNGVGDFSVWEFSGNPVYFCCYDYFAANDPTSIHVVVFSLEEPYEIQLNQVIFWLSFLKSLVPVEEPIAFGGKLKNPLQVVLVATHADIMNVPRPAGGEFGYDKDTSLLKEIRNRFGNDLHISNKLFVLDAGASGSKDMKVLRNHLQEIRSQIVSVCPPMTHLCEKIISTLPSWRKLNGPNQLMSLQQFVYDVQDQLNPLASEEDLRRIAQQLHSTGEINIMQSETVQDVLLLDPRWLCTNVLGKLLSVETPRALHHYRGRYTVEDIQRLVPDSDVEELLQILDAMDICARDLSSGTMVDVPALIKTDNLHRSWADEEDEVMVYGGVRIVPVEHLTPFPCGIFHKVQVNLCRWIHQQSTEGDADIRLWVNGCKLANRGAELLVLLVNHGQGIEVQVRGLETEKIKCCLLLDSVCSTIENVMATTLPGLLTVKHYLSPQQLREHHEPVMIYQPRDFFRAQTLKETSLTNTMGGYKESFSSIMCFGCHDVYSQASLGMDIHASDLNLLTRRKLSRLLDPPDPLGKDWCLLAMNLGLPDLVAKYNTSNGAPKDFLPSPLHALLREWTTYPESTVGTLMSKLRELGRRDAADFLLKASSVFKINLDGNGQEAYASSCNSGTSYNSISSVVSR

Take `CN(C)C(=O)c1cc2cnc(Nc3ccc(NC(=O)CCCCCCCN=C=S)cc3)nc2n1C1CCCC1`: the inhibition in experiment [1] was -5%; in [2], 2%; in experiment [4] it was 72%; in experiment [5], 6%; in experiment [7] it was 36%; in [8], 4%. Also, the inhibition in [10] was 68%; in [11], 45%; in experiment [12], 86%; in experiment [13], 8%; in experiment [15], -1%; in experiment [16], 35%. In addition, the inhibition in [17] was 88%; in experiment [18], -6%; in experiment [20] it was 8%; in experiment [21], 0%. Also, in experiment [3], the Activity result was “Dose-dependent effect”. For the same molecule, in [6], the inhibition at 0.5 µM turned out to be 11%. For the same molecule, the result in experiment [9] was Active. Further, the IC50 in experiment [14] was 837 nM. The inhibition entry in experiment [19] was “Active”.
